{"source": "ChEMBL document CHEMBL1150162", "about": "“Antimicrobial activities of naphthazarins from Arnebia euchroma” (2002)", "key": {"[1]": {"system": "Staphylococcus aureus", "experiment": "Antibacterial activity against methicillin-resistant Staphylococcus aureus 8-8S assessed as reduction of bacterial count at MIC within 2 hrs by time kill assay", "type": "functional, organism-based", "method_in_brief": "(§1)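 Time-kill in Mueller-Hinton broth with multiples of the broth microdilution MIC. Starting inoculum about 5 × 10^5 CFU/mL, incubated at 35 °C. Samples taken at 0, 2, 4, 6 and 24 h, dilution-plated on LB agar, and counted after 24 h. Detection limit 100 CFU/mL; bactericidal means 3 log or greater reduction.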"}, "[2]": {"system": "Enterococcus faecalis", "experiment": "Antibacterial activity against Enterococcus faecalis after 24 hrs by broth microdilution method", "type": "functional", "method_in_brief": "(§2)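 2-fold serial dilutions of test agent in LB broth, DMSO under 5% final. Inoculum about 5 × 10^5 CFU/mL, confirmed by LB agar plating. Incubated 24 h at 35 °C in ambient air. MIC is the lowest concentration with no visible growth. Three repeats; oxacillin, vancomycin and chloramphenicol as positive controls.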"}, "[3]": {"system": "Staphylococcus aureus", "experiment": "Ratio of MBC to MIC for Staphylococcus aureus", "type": "functional"}, "[4]": {"system": "Escherichia coli", "experiment": "Antibacterial activity against Escherichia coli up to 100 ug/mL after 24 hrs by broth microdilution method", "type": "functional, organism-based", "method_in_brief": "(§3)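 Broth microdilution with 2-fold serial dilutions in LB broth, compounds from DMSO stocks (DMSO below 5% final), inoculum about 5 × 10^5 CFU/mL. Incubated 24 h at 35 °C in ambient air. MIC is the lowest concentration with no visible growth. Experiments repeated three times.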"}, "[5]": {"system": "Pseudomonas aeruginosa", "experiment": "Antibacterial activity against Pseudomonas aeruginosa up to 100 ug/mL after 24 hrs by broth microdilution method", "type": "functional, organism-based", "method_in_brief": "as §3"}, "[6]": {"system": "Enterococcus faecium", "experiment": "Antibacterial activity against vancomycin-resistant Enterococcus faecium F935 expressing VanA assessed as reduction of bacterial count by time kill assay", "type": "functional, organism-based", "method_in_brief": "(§4)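 Time-kill in LB broth with multiples of the broth microdilution MIC (1/2 to 8× MIC). Starting inoculum about 5 × 10^5 CFU/mL, incubated at 35 °C. Samples taken at 0, 2, 4, 6 and 24 h, dilution-plated on LB agar, and counted after 24 h. Detection limit 100 CFU/mL.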"}, "[7]": {"system": "Enterococcus faecium", "experiment": "Antibacterial activity against vancomycin-resistant Enterococcus faecium F935 expressing VanA after 24 hrs by broth microdilution method", "type": "functional", "conditions": "F935, 24 h", "method_in_brief": "as §2"}, "[8]": {"system": "Enterococcus faecium", "experiment": "Ratio of MBC to MIC for vancomycin-resistant Enterococcus faecium F935 expressing VanA", "type": "functional"}, "[9]": {"system": "Staphylococcus aureus", "experiment": "Antibacterial activity against methicillin-resistant Staphylococcus aureus 8-8S after 48 hrs by broth microdilution method", "type": "functional"}, "[10]": {"system": "Enterococcus faecalis", "experiment": "Antibacterial activity against vancomycin-resistant Enterococcus faecalis CKU-17 expressing VanB after 24 hrs by broth microdilution method", "type": "functional", "conditions": "CKU-17, 24 h", "method_in_brief": "as §2"}, "[11]": {"system": "HepG2", "experiment": "Cytotoxicity against human HepG2 cells after 48 hrs by MTT assay", "type": "functional", "conditions": "HepG2, 48 h, read-out: CD50 (the source's name)", "method_in_brief": "(§5)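 Cells seeded at 5 × 10^3 per well, grown 24 h, then given 2-fold dilutions of sample for 48 h. Medium replaced with serum-free medium, MTT added (5 mg/mL stock) for 2 h at 37 °C, formazan dissolved in DMSO, OD read at 550 nm. CD50 is the concentration giving 50% reduction in net cell increase. Quadruplicate, repeated at least twice.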"}, "[12]": {"system": "Enterococcus faecium", "experiment": "Antibacterial activity against vancomycin-resistant Enterococcus faecium F935 expressing VanA after 48 hrs by broth microdilution method", "type": "functional", "conditions": "F935, 48 h"}, "[13]": {"system": "Staphylococcus aureus", "experiment": "Antibacterial activity against Staphylococcus aureus after 24 hrs by broth microdilution method", "type": "functional", "method_in_brief": "as §2, with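 “in […]” for “in LB”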"}, "[14]": {"system": "Staphylococcus aureus", "experiment": "Antibacterial activity against methicillin-resistant Staphylococcus aureus 8-8S after 24 hrs by broth microdilution method", "type": "functional", "method_in_brief": "as §2, with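 “in […]” for “in LB”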"}, "[15]": {"system": "HeLa", "experiment": "Cytotoxicity against human HeLa cells after 48 hrs by MTT assay", "type": "functional", "conditions": "read-out: CD50 (the source's name)", "method_in_brief": "as §5"}, "[16]": {"system": "Staphylococcus aureus", "experiment": "Antibacterial activity against methicillin-resistant Staphylococcus aureus 8-8S assessed as reduction of bacterial count at 0.5 MIC within 2 hrs by time kill assay", "type": "functional", "parameters": "scale not given: the % may be the effect or the level left", "method_in_brief": "as §1"}, "[17]": {"system": "Enterococcus faecalis", "experiment": "Antibacterial activity against vancomycin-resistant Enterococcus faecalis CKU-17 expressing VanB assessed as reduction of bacterial count by time kill assay", "type": "functional, organism-based", "method_in_brief": "as §4"}, "[18]": {"system": "Staphylococcus aureus", "experiment": "Antibacterial activity against Staphylococcus aureus after 48 hrs by broth microdilution method", "type": "functional"}, "[19]": {"system": "Enterococcus faecalis", "experiment": "Antibacterial activity against vancomycin-resistant Enterococcus faecalis CKU-17 expressing VanB after 48 hrs by broth microdilution method", "type": "functional", "conditions": "CKU-17, 48 h"}, "[20]": {"system": "Enterococcus faecalis", "experiment": "Ratio of MBC to MIC for Enterococcus faecalis", "type": "functional"}, "[21]": {"system": "Enterococcus faecalis", "experiment": "Antibacterial activity against Enterococcus faecalis after 48 hrs by broth microdilution method", "type": "functional"}, "[22]": {"system": "OVCAR-3", "experiment": "Cytotoxicity against human OVCAR-3 cells after 48 hrs by MTT assay", "type": "functional", "conditions": "OVCAR-3, 48 h, read-out: CD50 (the source's name)", "method_in_brief": "as §5"}, "[23]": {"system": "Enterococcus faecium", "experiment": "Antibacterial activity against vancomycin-resistant Enterococcus faecium F935 expressing VanA assessed as reduction of bacterial count at MIC up to 6 hrs by time kill assay", "type": "functional, organism-based", "method_in_brief": "as §4"}, "[24]": {"system": "Enterococcus faecalis", "experiment": "Antibacterial activity against vancomycin-resistant Enterococcus faecalis CKU-17 expressing VanB assessed as reduction of bacterial count at >=2 times MIC within 4 hrs by time kill assay", "type": "functional, organism-based", "method_in_brief": "as §4"}, "[25]": {"system": "Enterococcus faecium", "experiment": "Antibacterial activity against vancomycin-resistant Enterococcus faecium F935 expressing VanA assessed as reduction of bacterial count at >=2 times MIC concentration within 4 hrs by time kill assay", "type": "functional, organism-based", "method_in_brief": "as §4"}, "[26]": {"system": "Enterococcus faecalis", "experiment": "Antibacterial activity against vancomycin-resistant Enterococcus faecalis CKU-17 expressing VanB assessed as reduction of bacterial count at MIC up to 6 hrs by time kill assay", "type": "functional, organism-based", "method_in_brief": "as §4"}, "[27]": {"system": "Staphylococcus aureus", "experiment": "Ratio of MBC to MIC for methicillin-resistant Staphylococcus aureus 8-8S", "type": "functional"}, "[28]": {"system": "Enterococcus faecalis", "experiment": "Ratio of MBC to MIC for vancomycin-resistant Enterococcus faecalis CKU-17 expressing VanB", "type": "functional"}}, "note": "Active and inactive are the calls of the source. The calls are words filed in the database; no cut-off is given here.", "data": [{"smiles": "CC(=O)O[C@@H](CC=C(C)C)C1=CC(=O)c2c(O)ccc(O)c2C1=O", "note": "[ACETYLALKANNIN]", "values": [{"measurement": "Activity", "setting": "[1]", "result": "Active"}, {"measurement": "MIC", "setting": "[2]", "result": 3.13, "unit": "µg/mL"}, {"measurement": "Ratio", "setting": "[3]", "result": "<=2"}, {"measurement": "Activity", "setting": "[4]", "result": "inactive"}, {"measurement": "Activity", "setting": "[5]", "result": "inactive"}, {"measurement": "Activity", "setting": "[6]", "result": "Dose-dependent effect"}, {"measurement": "MIC", "setting": "[7]", "result": 6.25, "unit": "µg/mL"}, {"measurement": "Ratio", "setting": "[8]", "result": "<=2"}, {"measurement": "MBC", "setting": "[9]", "result": 1.56, "unit": "µg/mL"}, {"measurement": "MIC", "setting": "[10]", "result": 6.25, "unit": "µg/mL"}, {"measurement": "CC50", "setting": "[11]", "result": 2, "unit": "µg/mL"}, {"measurement": "MBC", "setting": "[12]", "result": 6.25, "unit": "µg/mL"}, {"measurement": "MIC", "setting": "[13]", "result": 1.56, "unit": "µg/mL"}, {"measurement": "MIC", "setting": "[14]", "result": 1.56, "unit": "µg/mL"}, {"measurement": "CC50", "setting": "[15]", "result": 1.5, "unit": "µg/mL"}, {"measurement": "Activity", "setting": "[16]", "result": ">=99.9%"}, {"measurement": "Activity", "setting": "[17]", "result": "Dose-dependent effect"}, {"measurement": "MBC", "setting": "[18]", "result": 1.56, "unit": "µg/mL"}, {"measurement": "MBC", "setting": "[19]", "result": 6.25, "unit": "µg/mL"}, {"measurement": "Ratio", "setting": "[20]", "result": "<=2"}, {"measurement": "MBC", "setting": "[21]", "result": 3.13, "unit": "µg/mL"}, {"measurement": "CC50", "setting": "[22]", "result": 1.5, "unit": "µg/mL"}]}, {"smiles": "CC(C)=CC[C@H](OC(=O)CC(C)C)C1=CC(=O)c2c(O)ccc(O)c2C1=O", "note": "[ISOVALERYL ALKANNIN]", "values": [{"measurement": "MIC", "setting": "[2]", "result": 3.13, "unit": "µg/mL"}, {"measurement": "Activity", "setting": "[23]", "result": "Active"}, {"measurement": "Ratio", "setting": "[3]", "result": "<=2"}, {"measurement": "Activity", "setting": "[4]", "result": "inactive"}, {"measurement": "Activity", "setting": "[5]", "result": "inactive"}, {"measurement": "Activity", "setting": "[24]", "result": "Active"}, {"measurement": "Activity", "setting": "[25]", "result": "Active"}, {"measurement": "MIC", "setting": "[7]", "result": 3.13, "unit": "µg/mL"}, {"measurement": "Ratio", "setting": "[8]", "result": "<=2"}, {"measurement": "MBC", "setting": "[9]", "result": 3.13, "unit": "µg/mL"}, {"measurement": "MIC", "setting": "[10]", "result": 3.13, "unit": "µg/mL"}, {"measurement": "CC50", "setting": "[11]", "result": 2.2, "unit": "µg/mL"}, {"measurement": "Activity", "setting": "[26]", "result": "Active"}, {"measurement": "MBC", "setting": "[12]", "result": 3.13, "unit": "µg/mL"}, {"measurement": "MIC", "setting": "[13]", "result": 1.56, "unit": "µg/mL"}, {"measurement": "MIC", "setting": "[14]", "result": 3.13, "unit": "µg/mL"}, {"measurement": "CC50", "setting": "[15]", "result": 1.7, "unit": "µg/mL"}, {"measurement": "MBC", "setting": "[18]", "result": 1.56, "unit": "µg/mL"}, {"measurement": "MBC", "setting": "[19]", "result": 3.13, "unit": "µg/mL"}, {"measurement": "Ratio", "setting": "[20]", "result": "<=2"}, {"measurement": "MBC", "setting": "[21]", "result": 3.13, "unit": "µg/mL"}, {"measurement": "CC50", "setting": "[22]", "result": 0.9, "unit": "µg/mL"}]}, {"smiles": "CC1=CC(=O)c2c(O)cccc2C1=O", "note": "[PLUMBAGIN]", "values": [{"measurement": "MIC", "setting": "[2]", "result": 25, "unit": "µg/mL"}, {"measurement": "Ratio", "setting": "[3]", "result": ">=4"}, {"measurement": "MIC", "setting": "[7]", "result": 12.5, "unit": "µg/mL"}, {"measurement": "Ratio", "setting": "[8]", "result": ">=4"}, {"measurement": "MBC", "setting": "[9]", "result": 25, "unit": "µg/mL"}, {"measurement": "MIC", "setting": "[10]", "result": 12.5, "unit": "µg/mL"}, {"measurement": "Ratio", "setting": "[27]", "result": ">=4"}, {"measurement": "MBC", "setting": "[12]", "result": 50, "unit": "µg/mL"}, {"measurement": "MIC", "setting": "[13]", "result": 3.13, "unit": "µg/mL"}, {"measurement": "MIC", "setting": "[14]", "result": 3.13, "unit": "µg/mL"}, {"measurement": "MBC", "setting": "[18]", "result": 25, "unit": "µg/mL"}, {"measurement": "MBC", "setting": "[19]", "result": 50, "unit": "µg/mL"}, {"measurement": "Ratio", "setting": "[20]", "result": ">=4"}, {"measurement": "Ratio", "setting": "[28]", "result": ">=4"}, {"measurement": "MBC", "setting": "[21]", "result": 100, "unit": "µg/mL"}]}]}
